ChEMBL document CHEMBL3244097, “Fluorinated retinoic acids and their analogues. 1. Synthesis and Biological activity of (4-methoxy-2,3,6-trimethylphenyl)nonatetraenoic acid analogues” (J Med Chem, 1979)

What was measured:
[1] = test system: Mus musculus; assay: Antipapilloma activity against Hart Swiss albino mouse assessed as decrease in chemically-induced papillomas at 40 mg/kg, ip for 5 days/week for 2 weeks; type: functional; set-up: scale not given: the % may be the effect or the level left; conditions: route intraperitoneal
[2] = test system: Mus musculus; assay: Antipapilloma activity against Hart Swiss albino mouse assessed as decrease in chemically-induced papillomas at 10 mg/kg, ip for 5 days/week for 2 weeks; type: functional; set-up: scale not given: the % may be the effect or the level left; conditions: route intraperitoneal
[3] = test system: Mus musculus; assay: Antipapilloma activity against Hart Swiss albino mouse assessed as decrease in chemically-induced papillomas at 20 mg/kg, ip for 5 days/week for 2 weeks; type: functional; set-up: scale not given: the % may be the effect or the level left; conditions: route intraperitoneal
[4] = test system: Mus musculus; assay: Antipapilloma activity against Hart Swiss albino mouse assessed as decrease in chemically-induced papillomas compound treated ip for 5 days/week for 2 weeks; type: functional
How it was run: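 At least four doses were used. ED50, the dose giving a 50% decrease in papilloma diameter, was read from a plot of percent decrease versus log dose, fitted by least squares, with a correlation coefficient reported.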

[5] = test system: Mus musculus; assay: Antipapilloma activity against Hart Swiss albino mouse assessed as decrease in chemically-induced papillomas at 5 mg/kg, ip for 5 days/week for 2 weeks; type: functional; set-up: scale not given: the % may be the effect or the level left; conditions: route intraperitoneal
[6] = test system: Mus musculus; assay: Toxicity in mouse assessed as hypervitaminosis dose compound treated ip daily monday through friday in first week and monday through thursday in second week measured after 1 day of last injection; type: organism-based; conditions: in vivo, 24 h
How it was run: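 Normal mice received retinoid suspended in water containing 0.1% carboxymethylcellulose and 0.01% Triton X-100, given intraperitoneally daily Monday–Friday in week 1 and Monday–Thursday in week 2. Hypervitaminosis, taken as the measure of toxicity, was scored 1 day after the last injection.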

[7] = test system: Mus musculus; assay: Antipapilloma activity against Hart Swiss albino mouse assessed as decrease in chemically-induced papillomas at 1.25 mg/kg, ip for 5 days/week for 2 weeks; type: functional; set-up: scale not given: the % may be the effect or the level left; conditions: route intraperitoneal
[8] = test system: Mus musculus; assay: Antipapilloma activity against Hart Swiss albino mouse assessed as decrease in chemically-induced papillomas at 2.5 mg/kg, ip for 5 days/week for 2 weeks; type: functional; set-up: scale not given: the % may be the effect or the level left; conditions: route intraperitoneal
[9] = test system: Mus musculus; assay: Antipapilloma activity against Hart Swiss albino mouse assessed as decrease in chemically-induced papillomas at 600 mg/kg, ip once weekly for 2 weeks; set-up: scale not given: the % may be the effect or the level left; conditions: route intraperitoneal
[10] = test system: Mus musculus; assay: Antipapilloma activity against Hart Swiss albino mouse assessed as decrease in chemically-induced papillomas at 80 mg/kg, ip for 5 days/week for 2 weeks; type: functional; set-up: scale not given: the % may be the effect or the level left; conditions: route intraperitoneal
[11] = test system: Mus musculus; assay: Antipapilloma activity against Hart Swiss albino mouse assessed as decrease in chemically-induced papillomas at 1000 mg/kg, ip once weekly for 2 weeks; set-up: scale not given: the % may be the effect or the level left; conditions: route intraperitoneal

Row | SMILES | Activity [1] [%] | Activity [2] [%] | Activity [3] [%] | ED50 [4] [mg/kg/day] | Activity [5] [%] | Activity [6] [mg/kg/day] | Activity [7] [%] | Activity [8] [%] | Activity [9] [%] | Activity [10] [%] | Activity [11] [%]
1 | COC(=O)/C=C(C)/C=C/C(F)=C(C)/C=C/c1c(C)cc(OC)c(C)c1C | 79 | 35 | 60 | 13.8 | 28 | 50 |  |  |  |  | 
2 | COc1cc(C)c(/C=C/C(C)=C/C=C(F)/C(C)=C/C(=O)O)c(C)c1C |  | 80 |  | 2.7 | 63 | 25 | 34 | 48 |  |  | 
3 | CCOC(=O)/C=C(C)/C=C/C=C(C)/C=C/C1=C(C)CCCC1(C)C | 36 |  |  | 48 |  | 50 |  |  | 76 | 47 | 85
4 | CCOC(=O)/C=C(C)/C(F)=C/C(F)=C(C)/C=C/c1c(C)cc(OC)c(C)c1C |  |  |  | > 80 |  | > 200 |  |  |  | 33 | 
5 | CCOC(=O)/C(F)=C(C)/C=C/C=C(C)/C=C/C1=C(C)CCCC1(C)C |  |  | 40 | > 20 |  | 100 |  |  |  |  | 
6 | CCOC(=O)/C=C(C)/C(F)=C/C=C(C)/C=C/C1=C(C)CCCC1(C)C | 67 | 33 | 33 | 24.3 |  | 100 |  |  |  | 83 | 
7 | COC(=O)/C=C(C)/C=C/C(F)=C(C)/C=C/C1=C(C)CCCC1(C)C |  |  |  | < 80 |  | 200 |  |  |  | 60 | 
8 | CCOC(=O)/C(F)=C(C)/C=C/C=C(C)/C=C/c1c(C)cc(OC)c(C)c1C |  | 37 |  | > 10 |  | 12.5 |  |  |  |  | 
9 | CCOC(=O)/C=C(C)/C(F)=C\C=C(C)\C=C\c1c(C)cc(OC)c(C)c1C |  |  |  | 80 |  | 200 |  |  |  | 56 | 
10 | COC(=O)/C=C(C)/C=C/C(F)=C(C)\C=C\c1c(C)cc(OC)c(C)c1C |  |  |  | > 80 |  | 200 |  |  |  | 17 | 
11 | COC(=O)/C=C(C)/C=C/C=C(C)/C(F)=C/c1c(C)cc(OC)c(C)c1C |  |  |  | > 80 |  | > 200 |  |  |  | 3 | 
12 | CCOC(=O)/C=C(C)/C=C/C=C(C)/C=C(\F)c1c(C)cc(OC)c(C)c1C | 40 |  |  | > 40 |  |  |  |  |  |  | 
13 | CCOC(=O)/C=C(C)/C=C/C=C(C)/C=C(/F)c1c(C)cc(OC)c(C)c1C | 26 |  |  | > 40 |  |  |  |  |  |  | 
14 | CCOC(=O)/C(F)=C(C)/C(F)=C/C=C(C)/C=C/c1c(C)cc(OC)c(C)c1C |  |  |  | > 80 |  | > 200 |  |  |  | 17 | 
15 | CCOC(=O)/C(F)=C(C)/C=C/C(F)=C(C)/C=C/c1c(C)cc(OC)c(C)c1C |  |  |  | > 80 |  | > 200 |  |  |  | 35 | 
16 | CCOC(=O)\C=C(/C=C/C=C(C)/C=C/c1c(C)cc(OC)c(C)c1C)C(F)(F)F |  |  |  | > 80 |  | > 200 |  |  |  | -2 | 
17 | COC(=O)/C=C(C)/C=C/C=C(\C=C\c1c(C)cc(OC)c(C)c1C)C(F)(F)F |  |  |  | > 80 |  | > 200 |  |  |  | 25 | 
18 | COc1cc(C)c(/C=C/C(C)=C(F)/C=C/C(C)=C/C(=O)O)c(C)c1C |  | 54 | 87 | 7.1 | 30 | 50 |  | 28 |  |  | 
19 | CCNC(=O)/C=C(C)/C(F)=C/C=C(C)/C=C/c1c(C)cc(OC)c(C)c1C |  | 73 | 67 | < 10 |  | 50 |  |  |  |  | 
20 | CCNC(=O)/C=C(C)/C=C/C(F)=C(C)/C=C/c1c(C)cc(OC)c(C)c1C |  |  |  | 80 |  | 200 |  |  |  | 53 | 
21 | CCOC(=O)/C=C(C)/C(F)=C/C=C(C)/C=C/c1c(C)cc(OC)c(C)c1C | 69 | 76 | 62 | 4 | 43 | 50 |  |  |  | 82 | 
22 | COC(=O)/C=C(C)/C=C(F)/C=C(C)/C=C/c1c(C)cc(OC)c(C)c1C (mixture of isomers) |  |  |  | > 80 |  | > 200 |  |  |  | 25 | 
23 | COc1cc(C)c(/C=C/C(C)=C/C=C/C(C)=C/C(=O)O)c(C)c1C [ACITRETIN] | 90 | 43 | 66 | 12.5 | 18 | 100 |  |  |  |  | 
24 | CCOC(=O)/C=C(C)/C=C/C=C(C)/C=C/c1c(C)cc(OC)c(C)c1C [ETRETINATE] | 33 | 9 | 29 | 80 |  | 100 |  |  |  | 47 | 
25 | CCNC(=O)/C=C(C)/C=C/C=C(C)/C=C/c1c(C)cc(OC)c(C)c1C [MOTRETINIDE] | 73.8 | 23 | 54 | 19.2 | 11 | 50 |  |  |  |  | 
